A short description of data set [1]: melting temperature; fluorescence melt of hairpins on a sequencing array, two-state fit, raised by 9.35 °C to match UV melts. As to conditions: sodium 0.088 M. In a few lines:
(§1)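 Melting temperature and folding enthalpy were derived from bootstrapped two-state fits. The fitted temperatures were raised by 9.35 °C to agree with UV melts, and four replicates were combined by inverse variance. The underlying data were Cy3 fluorescence images of library hairpins, with annealed Cy3 and quencher oligos, on a sequenced MiSeq flow cell in 50 mM Na-HEPES pH 8.0, 25 mM NaCl, taken in 2.5 °C steps up to 60 °C, normalised to pre-quench Cy3 and to control constructs.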

Data set [2] is described as follows: folding enthalpy; higher = less favourable; fluorescence melt of hairpins on a sequencing array, two-state fit. As to conditions: sodium 0.088 M. In a few lines: as §1

With GATCAGCGAGCTGATC ((((((....)))))), the Tm in data set [1] amounted to 61.4 °C. Besides, in data set [2], the folding enthalpy was -44.7 kcal/mol.
For the sequence GATCAGCGGTCTGATC ((((((....)))))), the Tm in data set [1] came to 49.9 °C. In data set [2], the folding enthalpy was -32.1 kcal/mol.
The matching figures for GATCAGCGTCCTGATC ((((((....)))))): 49 °C and -32.4 kcal/mol.
For GATCAGGAAGCTGATC ((((((....)))))), the Tm in data set [1] is 53.9 °C. Besides, in data set [2], the folding enthalpy is -34.2 kcal/mol.
Regarding GATCAGGAATCTGATC ((((((....)))))), in data set [1], the Tm turned out to be 54.8 °C. Besides, in data set [2], the folding enthalpy is -41.8 kcal/mol.
In the case of GATCAGGACCTGATC ((((((...)))))), the Tm in data set [1] is 49.6 °C. In data set [2], the folding enthalpy was -40.4 kcal/mol.
For GATCAGGATTCTGATC ((((((....)))))), the Tm in data set [1] worked out at 49.8 °C. In addition, the folding enthalpy in data set [2] is -38.6 kcal/mol.
Regarding GATCAGGCCTCTGATC ((((((....)))))), in data set [1], the Tm was determined as 52.1 °C. Also, in data set [2], the folding enthalpy is -49.2 kcal/mol.
The matching figures for GATCAGGGACTGATC ((((((...)))))): 59.6 °C and -39.5 kcal/mol.
The matching figures for GATCAGGGGCCTGATC ((((((....)))))): 53 °C and -33.1 kcal/mol.
The matching figures for GATCAGGGTCCTGATC ((((((....)))))): 52.7 °C and -37.9 kcal/mol.
As to GATCAGGGTGCTGATC ((((((....)))))), the Tm in data set [1] came out at 51.5 °C. For the same sequence, in data set [2], the folding enthalpy was -31.2 kcal/mol.
On to GATCAGGTTCCTGATC ((((((....)))))), for which, in data set [1], the Tm was found to be 53.7 °C. For the same sequence, the folding enthalpy in data set [2] was -47.5 kcal/mol.
As to GATCAGGTTTCTGATC ((((((....)))))), in data set [1], the Tm amounted to 51.8 °C. Also, in data set [2], the folding enthalpy is -46.7 kcal/mol.
As for GATCAGTAAACTGATC ((((((....)))))), the Tm in data set [1] is 50.8 °C. In data set [2], the folding enthalpy is -37.4 kcal/mol.
Take GATCAGTAACTGATC ((((((...)))))): the Tm in data set [1] is 47.9 °C. Further, the folding enthalpy in data set [2] was -37.8 kcal/mol.
Turning to GATCAGTAGCTGATC ((((((...)))))), the Tm in data set [1] stood at 48.3 °C. Besides, in data set [2], the folding enthalpy was -35.8 kcal/mol.
Turning to GATCAGTAGTCTGATC ((((((....)))))), the Tm in data set [1] was determined as 50.2 °C. Moreover, in data set [2], the folding enthalpy was -37 kcal/mol.
As to GATCAGTATCCTGATC ((((((....)))))), the Tm in data set [1] was 48.7 °C. In addition, in data set [2], the folding enthalpy was -33.3 kcal/mol.
Regarding GATCAGTATCTGATC ((((((...)))))), in data set [1], the Tm turned out to be 48.5 °C. Besides, in data set [2], the folding enthalpy is -34.9 kcal/mol.
On to GATCAGTCACCTGATC ((((((....)))))), for which, in data set [1], the Tm stood at 49.6 °C. Besides, the folding enthalpy in data set [2] was -36.4 kcal/mol.
In the case of GATCAGTCGACTGATC ((((((....)))))), the Tm in data set [1] is 55.5 °C. Moreover, in data set [2], the folding enthalpy was -53.5 kcal/mol.
For the sequence GATCAGTCTCCTGATC ((((((....)))))), the Tm in data set [1] worked out at 49.4 °C. The folding enthalpy in data set [2] is -39.1 kcal/mol.
The matching figures for GATCAGTGAGCTGATC ((((((....)))))): 56.2 °C and -36.1 kcal/mol.
GATCAGTGCACTGATC ((((((....)))))): the Tm in data set [1] is 56.3 °C. The folding enthalpy in data set [2] is -58.7 kcal/mol.
For the sequence GATCAGTGCTCTGATC ((((((....)))))), the Tm in data set [1] came to 52.1 °C. For the same sequence, the folding enthalpy in data set [2] was -26.4 kcal/mol.
The matching figures for GATCAGTGGGCTGATC ((((((....)))))): 54.4 °C and -48.6 kcal/mol.
As for GATCAGTGTACTGATC ((((((....)))))), in data set [1], the Tm was found to be 59.1 °C. The folding enthalpy in data set [2] was -33.1 kcal/mol.
For GATCAGTTAACTGATC ((((((....)))))), the Tm in data set [1] came out at 54.4 °C. For the same sequence, the folding enthalpy in data set [2] was -40.5 kcal/mol.
In the case of GATCAGTTAGCTGATC ((((((....)))))), the Tm in data set [1] turned out to be 53.1 °C. The folding enthalpy in data set [2] was -40.2 kcal/mol.
As for GATCAGTTTACTGATC ((((((....)))))), the Tm in data set [1] was determined as 59.6 °C. Moreover, in data set [2], the folding enthalpy is -49.2 kcal/mol.
Turning to GATCAGTTTCTGATC ((((((...)))))), the Tm in data set [1] worked out at 50.8 °C. Besides, the folding enthalpy in data set [2] was -43.7 kcal/mol.
For GATCATAAAAATGATC ((((((....)))))), the Tm in data set [1] was 36.8 °C. Also, the folding enthalpy in data set [2] is -27.4 kcal/mol.
With GATCATAACGATGATC ((((((....)))))), the Tm in data set [1] came out at 45.9 °C. Besides, the folding enthalpy in data set [2] is -31.5 kcal/mol.
The matching figures for GATCATAATAATGATC ((((((....)))))): 45.4 °C and -35.4 kcal/mol.
As to GATCATAATTATGATC ((((((....)))))), the Tm in data set [1] stood at 47.8 °C. Moreover, in data set [2], the folding enthalpy was -42 kcal/mol.
GATCATACAGATGATC ((((((....)))))): the Tm in data set [1] was 44.4 °C. Moreover, the folding enthalpy in data set [2] was -35.8 kcal/mol.
GATCATACCAATGATC ((((((....)))))): the Tm in data set [1] was determined as 48.4 °C. Further, the folding enthalpy in data set [2] was -39.4 kcal/mol.

These data come from the array DNA melting data of Ke et al. (doi:10.1101/2024.01.08.574731).
